Reference: the EternaBench riboswitch data

Test system: MS2 coat protein
Experiment: apparent Kd, MS2 coat protein; higher = weaker binding; RNA-MaP array; FMN 200 µM where present
In short: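 Each design was made on Illumina sequencing-chip clusters by stalled E. coli RNA polymerase and titrated with SNAP-549-labelled MS2 coat protein from 0.7 or 1.5 nM, doubling to 3 µM, in the absence and then the presence of constant ligand. The buffer was 100 mM Tris-HCl pH 7.5, 80 mM KCl, 4 mM MgCl2, BSA, DTT, yeast tRNA and Tween-20. The apparent Kd is the median of filtered per-cluster fits of binding curves, with green signal normalised to red-channel RNA signal and control-cluster median Fmax.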

[1] = designed as: OFF switch for flavin mononucleotide, no ligand
[2] = ligand present: flavin mononucleotide, designed as: OFF switch for flavin mononucleotide
[3] = designed as: ON switch for flavin mononucleotide, no ligand
[4] = ligand present: flavin mononucleotide, designed as: ON switch for flavin mononucleotide

For “GAGGAGCAAGGAUAUACGAGGAUAUGGUAGUUUGUAGAGUGACAUGAGGAUCACCCAUGUAGAAGGUGCGAGGG”, the “apparent Kd” value [1] was 0.0643 µM and the “apparent Kd” value [2] was 0.0529 µM.
For “AUAAUGAGAGGAUAUACAUGAGGAUCACCCAUGUUAUUAACACGGCGAGCUCCAAUACGUAGAAGGCUCAUUUA”, the “apparent Kd” value [1] was 0.123 µM and the “apparent Kd” value [2] was 0.0265 µM.
For “AAGAAGGACGCAGGAUAUCCAGGACCUCCCGCAGGAGAAGGGCGAGACAUGAGGAUCACCCAUACAUGAGGAUCACCCAUGUAG”, the “apparent Kd” value [1] was 0.0173 µM and the “apparent Kd” value [2] was 0.0185 µM.
In the case of “CUAUUACGAGGAUAUGAUUUAAAUAACAUGAGGAUCACCCAUGUUUUUACGUUAUUAUGUUCAGAAGGCGUAUUGU”, the “apparent Kd” value [1] is reported as 0.0265 µM and the “apparent Kd” value [2] is reported as 0.0194 µM.
“CCUUUGUCAGGAUAUCGAAAAGGGAGGCCAAAGGCCUCCGGUGAGAAGGGACAUGAGGAUCACCCAUGUGAAAA” was tested, and the “apparent Kd” value [1] was 0.0773 µM and the “apparent Kd” value [2] was 0.383 µM.
For “UCGGCGCGAGGAUAUACGUUUGCUUUUUAGGGUCGUGGCGUACAUGAGGAUCACCCAUGUAGAAGGCGCGCCGC”, the “apparent Kd” value [1] was 0.0169 µM and the “apparent Kd” value [2] was 0.0527 µM.
“AAGAGAAGAACUGAGGAUAUCAGGGAUGGUACAUGAGGAUCACCCAUGUUGGCAAGCGAAGAAACUGAGAAGGCAGAGAAGAAGAA” was tested, and the “apparent Kd” value [3] was 0.0803 µM and the “apparent Kd” value [4] was 0.0481 µM.
In the case of “AUUUUGUGAGGAUAUCAGGUGUGCUAGCGUACUGGUACAUCUGAGAAGGCACAUGAGGAUCACCCAUGUUUAUU”, the “apparent Kd” value [1] is reported as 0.0266 µM and the “apparent Kd” value [2] is reported as 0.06 µM.
For “GGGUACAUCGGAGGAUAUCAUGUAAAUACAUGAGGAUCACCCAUGUCGAUGGAGACAUCGGAGAUUGAGAAGGCCGAUGUAGCG”, the “apparent Kd” value [3] was 0.19 µM and the “apparent Kd” value [4] was 0.00912 µM.
With “AGGAGUAAAGGGAAUAACAUGAGGAUCACCCAUGUAUGGGAGAGAAGGCAUAUCGGAGGACGAUAUGAGGAUAUUUAAACUUUA” the “apparent Kd” value [3] was 0.106 µM and the “apparent Kd” value [4] was 0.0205 µM.
With “GUAGCAUGAUUAGGAUAUUCAGCGAAUAGAUUGACAUGAGGAUCACCCAUGUGGCGAAAGCCGAGGGAGAAGGGAUGAUGCUAC” the “apparent Kd” value [4] was 0.0474 µM.
“UAUUAGAUCCGAGGAUAUCCUUAUUAGAAACAUGAGGAUCACCCAUGUAAAGGGAAUUAUUUGUAGGAGAAGGCGGAUUUAGUU” was tested, and the “apparent Kd” value [3] was 0.0675 µM and the “apparent Kd” value [4] was 0.0529 µM.
“GGAUAGGACAGAGGAUAUACGUGCUAGUGAUACUAGCAAAAUUUCCUCACAUGAGGAUCACCCAUGUAGAAGGCUGUCCUAUCG” was tested, and the “apparent Kd” value [1] was 0.0155 µM and the “apparent Kd” value [2] was 0.453 µM.
For “UGGUACUAGGGAGGAUAUGGGAAGAUACAUGAGGAUCACCCAUGUUUAAGAAUGCCGAGAGCCAACUAGAAGGCCCUAGUACCU”, the “apparent Kd” value [3] was 0.12 µM and the “apparent Kd” value [4] was 0.0167 µM.
“AGCUAGUCAGGAUAUACAAACAUGUCAAAAGACGUGAAGAGACAUGAGGAUCACCCAUGUAGAAGGGACUAGCA” was tested, and the “apparent Kd” value [1] was 0.0266 µM and the “apparent Kd” value [2] was 0.0709 µM.
“AAACUCAUGCAGAAGGGACAAACGGGUGGGAUCUGCAUGUGCACAUGAGGAUCACCCAUGUGGUGUCAGGAUAUGCUGGGCACG” was tested, and the “apparent Kd” value [1] was 0.102 µM and the “apparent Kd” value [2] was 0.0752 µM.
For “UAAAUGUGAGGAUAUCAGGUGUGCUAGAAUACUGGUACAUCUGAGAAGGCACAUGAGGAUCACCCAUGUUCCUU”, the “apparent Kd” value [1] was 0.0164 µM and the “apparent Kd” value [2] was 0.041 µM.
For “UGUGUGUGACAGGAUAUGCUGGUUAUGAGACGGGUAGAAGGGUCUACAUGAGGAUCACCCAUGUGGCCGGUUGG”, the “apparent Kd” value [1] was 0.019 µM and the “apparent Kd” value [2] was 0.0212 µM.
For “UCAUGAAGGGCAGGAUAUGGACAUGAGGAUCACCCAUGUACAUGGGAUAAUAUACUAAAUUAAUACUAGAAGGGUUACAUAAAU”, the “apparent Kd” value [1] was 0.0372 µM and the “apparent Kd” value [2] was 0.0246 µM.
“AUGGUUCGAUUAGGAUAUUAUAGAUUGAAUAGUAUGAUUUACAUGAGGAUCACCCAUGUUACAUAUAAGAAGGAAUCGAAUCAU” was tested, and the “apparent Kd” value [1] was 0.0201 µM and the “apparent Kd” value [2] was 0.0116 µM.
For “AGCCUGAGUCGAGGAUAUUAUGGAUCAAUUAAUACAUGAGGAUCACCCAUGUAAUUAAUUUAACAUGAGAAGGUGACUCAGGCA”, the “apparent Kd” value [3] was 0.0113 µM and the “apparent Kd” value [4] was 0.0129 µM.
With “GCGCUUAUACAGAAGGCCAUAUACAUGAGGAUCACCCAUGUUACAUGGUGGAGGAUAUGUUAUUAAGUACAGGUAGAUGAGCGC” the “apparent Kd” value [3] was 0.00598 µM and the “apparent Kd” value [4] was 0.00538 µM.
With “GUAUAUAGUGUGAGGAUAUGCUGGUCCUUGGAUCAGCAGAAGGCACAUGAGGAUCACCCAUGUAGUUAAAUAUA” the “apparent Kd” value [1] was 0.0344 µM and the “apparent Kd” value [2] was 0.082 µM.
With “GCGUUCAUGUAGAAGGUACCUACAACAUAUUAUAAACGCUAGACACAUGAGGAUCACCCAUGUUGUAAGGAUAUACAUGAACGC” the “apparent Kd” value [3] was 0.049 µM and the “apparent Kd” value [4] was 0.022 µM.
In the case of “CGCCCGGGAGGAUAUCCAAUAUAUGACAUGAGGAUCACCCAUGUUUCCACUCGUACCUCCGGAGAAGGCCCGGCGC”, the “apparent Kd” value [1] is reported as 0.0222 µM and the “apparent Kd” value [2] is reported as 0.0225 µM.
“GGAGCUCAGAUUAACAUGAGGAUCACCCAUGUCUUUUGACAUGAGGAUAUGGAUCCUAAUUGGAUCCAGAAGGCAUGGAGCUCC” was tested, and the “apparent Kd” value [3] was 1.59 µM and the “apparent Kd” value [4] was 0.126 µM.
With “AGGAGAAAUGUAGGAUAUGGGCGUAUAUAUGGGCAAAGCGCAUAUAUACGCCCAGAAGGACAUGAGGAUCACCCAUGUUUCCCU” the “apparent Kd” value [1] was 0.0126 µM and the “apparent Kd” value [2] was 0.0129 µM.
For “UUGUUUCGUCAUUAACAUGAGGAUCACCCAUGUAUCGUCUCAAAGGAUAUAUAUGCUUGUUUGCUAUAGAAGGUUGAUUGUUGU”, the “apparent Kd” value [3] was 0.0712 µM and the “apparent Kd” value [4] was 0.0672 µM.
For “ACUGGUCGAGGAUAUACAUGAGGAUCACCCAUGUCGAUCAACCAGCGAUAGCUGGAAUGUAGAAGGCGACCAGU”, the “apparent Kd” value [1] was 0.2 µM and the “apparent Kd” value [2] was 0.446 µM.
“AUUUAGAGAGGAUAUAUUAUGUGAAACAUGAGGAUCACCCAUGUAAUAUGAUGGAUAUAAAUAGAAGGCUCAUUUA” was tested, and the “apparent Kd” value [1] was 0.033 µM and the “apparent Kd” value [2] was 0.0244 µM.
With “GUGUACGGAGGAUAUAUGUGGGCAGGCUGACCUGCAGCUUCACAUGAGGAUCACCCAUGUAGAAGGCUGUGCAC” the “apparent Kd” value [1] was 0.0222 µM and the “apparent Kd” value [2] was 0.0929 µM.
With “AUCAGCUCGACAGGAUAUACAUCACUGCUUCGGCAGUGUAUCUUAAUAACAUGAGGAUCACCCAUGUAGAAGGGUCGAGCUGAU” the “apparent Kd” value [1] was 0.0178 µM and the “apparent Kd” value [2] was 0.0316 µM.
In the case of “GAGGCACAUGAGGAUCACCCAUGUGGGUAUAACAUAGGAUAUCACCAACAAAAUACCCGGUGAGAAGGAUGAUGCC”, the “apparent Kd” value [3] is reported as 0.217 µM and the “apparent Kd” value [4] is reported as 0.113 µM.
With “UGAUAGGACAGAGGAUAUGCCGAUAGGAUCUACUAUCGAAGAAUCCUCACAUGAGGAUCACCCAUGUAGAAGGCUGUUCUAUCU” the “apparent Kd” value [1] was 0.00818 µM and the “apparent Kd” value [2] was 0.033 µM.
With “AAUAACAGAGGAUAUACUAUUUUAUGUGUUUAUUGUUUUGAACAUGAGGAUCACCCAUGUAGAAGGCUGAUUAA” the “apparent Kd” value [1] was 0.041 µM and the “apparent Kd” value [2] was 0.0587 µM.
With “UGGGUAAAUGUAGGAUAUCCAUAUUAAUAAUAUGGAGAAGGACAUGAGGAUCACCCAUGUACAGGGAAUUACCCAUUUCCUCUC” the “apparent Kd” value [1] was 0.0801 µM and the “apparent Kd” value [2] was 0.287 µM.
In the case of “UGGUACUAGGGAGGAUAUGGGAAGAUACAUGAGGAUCACCCAUGUUUAAGAAUGCCGAGAGGCAAAUAGAAGGCCCUAGUACCU”, the “apparent Kd” value [3] is reported as 0.658 µM and the “apparent Kd” value [4] is reported as 0.0854 µM.
“CGUUCACAUGAGGAUCACCCAUGUCAGAUUUGGUCAGGAUAUGGUCGGCUUCCGCUAUUGCCAGAAGGGACUGUUG” was tested, and the “apparent Kd” value [3] was 0.0305 µM and the “apparent Kd” value [4] was 0.0239 µM.
For “GAUAGGAAGUAAGGAUAUAGACAUGAGGAUCACCCAUGUCUGUGCCGCGUGGAUGAAGGGAGUGUCUAGAAGGUACUGCUCUGU”, the “apparent Kd” value [1] was 0.0155 µM and the “apparent Kd” value [2] was 0.0075 µM.
With “UGGUACAUGGGAGGAUAUGGGUUGAUAACAUGAGGAUCACCCAUGUUAAAAUGCCGAAAGGCAAACUAGAAGGCCCAUGUACCU” the “apparent Kd” value [3] was 0.443 µM and the “apparent Kd” value [4] was 0.0322 µM.
In the case of “GAGUGGAAGGCCGCUACAUGAGGAUCACCCAUGUGCUAAGCACAGGAUAUCGCGCGGGCCCGGCGCGAGAAGGGUGACGGCCUU”, the “apparent Kd” value [3] is reported as 1.01 µM and the “apparent Kd” value [4] is reported as 0.272 µM.
With “UGUCGGAGCAGAGGAUAUUACAUGAGGAUCACCCAUGUAUGAACCAAUUGCUGGAAACAGCAAUGUAAGAAGGCUGCUCCGACA” the “apparent Kd” value [1] was 0.00504 µM and the “apparent Kd” value [2] was 0.00944 µM.
In the case of “AAACCUAUAGGAUAUACAUGAGGAUCACCCAUGUUGCGAUUUUUUAGGUAACAGAUCCGUAGAAGGGUAGGUCA”, the “apparent Kd” value [1] is reported as 0.0364 µM and the “apparent Kd” value [2] is reported as 0.0666 µM.
In the case of “AUUAUUUAUAGUUAUUGGUAAUUGACAGAAGGUGAAAGUGUCACAUGAGGAUCACCCAUGUUCUUCAAGGAUAUGUUGGUUUAC”, the “apparent Kd” value [3] is reported as 0.0376 µM and the “apparent Kd” value [4] is reported as 0.0084 µM.
For “GAUUCGGGAGGAUAUACAUGAGGAUCACCCAUGUGUUUUUUGUGUGUUAUGUUAUCGUGUAGAAGGUUUGGGUC”, the “apparent Kd” value [1] was 0.144 µM and the “apparent Kd” value [2] was 0.203 µM.
With “CCUCCGUAUUAGGAUAUCGUCCCGGAAACGGGACGAGAAGGAAUAACAUGAGGAUCACCCAUGUUAACGUGAUG” the “apparent Kd” value [1] was 0.0188 µM and the “apparent Kd” value [2] was 0.0467 µM.
For “UUACUCAUGUAAGGAUAUGCAGCCGUUUCGGCUGCAGAAGGUACUAUACUACAUGAGGAUCACCCAUGUCUAUAAAAUAAAGAC”, the “apparent Kd” value [3] was 0.123 µM and the “apparent Kd” value [4] was 0.0444 µM.
With “AUAGGUUAAGGAGGAUAUAGAGGGAGACGUACACAUGAGGAUCACCCAUGUAUUUAAUUAGUUUACUAGAAGGCUUAUGAUUGU” the “apparent Kd” value [3] was 0.0655 µM and the “apparent Kd” value [4] was 0.101 µM.
